PRMT1 FP inh – PRMT1 (human) inhibition, primary screen. 1.3% of 370,000 active. inhibition, % at 2.79 µM. recombinant PRMT1, activity-based probe fluorescence polarization;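 active = inhibition above about 21% made by adding two undisclosed values, limit read from the data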
GSTO1 counter – blocks human GSTO1 in RBBP9 counter-screen; P78417; recombinant GSTO1, activity-based probe fluorescence polarization; inhibition, % at 5.96 µM; 1.1% of 300,000 active; AID 1974;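 active = inhibition above the campaign mean inhibition plus 3 SD, cut at about 35% in these data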;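 note: 0% = GSTO1-1 with DMSO and 100% = wells lacking GSTO1-1 enzyme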
Target sequence (P78417 whole entry, looked up): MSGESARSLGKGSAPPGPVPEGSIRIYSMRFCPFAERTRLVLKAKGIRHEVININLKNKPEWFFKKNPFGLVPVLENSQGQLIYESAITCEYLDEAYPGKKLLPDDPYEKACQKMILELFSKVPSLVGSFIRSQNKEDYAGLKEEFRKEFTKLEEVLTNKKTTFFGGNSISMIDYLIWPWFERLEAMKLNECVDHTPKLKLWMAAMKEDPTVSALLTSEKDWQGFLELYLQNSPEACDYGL
RBBP9 inhibitor – inhibitors of human serine hydrolase RBBP9 | recombinant RBBP9, FP-Rh probe fluorescence polarization | 0.2% of 220,000 active | inhibition, % at 7.94 µM | O75884 | AID 1515;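 active = inhibition above the campaign mean of all tested compounds plus 3 SD, cut at about 14% in these data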;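 note: plate controls were DMSO wells with RBBP9 for no effect and wells lacking RBBP9 protein for full effect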
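Test system – recombinant human RBBP9 · Input – RBBP9 2.5 µM in dispensing solution, pre-mixing · Medium – Tris buffer pH 8.0, NaCl, Pluronic · Schedule – preincubation 30 min plus labeling 45 min at 25 °C · Measured by – fluorescence polarization · Measure – % inhibition · Controls – DMSO and no-protein wells · Replicates – one well per compound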
PME-1 primary – blocks human protein phosphatase methylesterase 1 | recombinant PME-1, FP-Rh probe fluorescence polarization | inhibition, % at 5.9 µM | 0.53% of 320,000 active | AID 2130;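 active = inhibition above the campaign mean of all compounds plus 3 SD, cut at about 26% in these data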;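 note: competitive labeling of PME-1 active site by serine hydrolase directed probe; 0% = PME-1 with DMSO and 100% = wells lacking PME-1 enzyme; inhibitors block probe labeling so polarization falls and inhibition rises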
Target sequence (Q9Y570 whole entry, looked up): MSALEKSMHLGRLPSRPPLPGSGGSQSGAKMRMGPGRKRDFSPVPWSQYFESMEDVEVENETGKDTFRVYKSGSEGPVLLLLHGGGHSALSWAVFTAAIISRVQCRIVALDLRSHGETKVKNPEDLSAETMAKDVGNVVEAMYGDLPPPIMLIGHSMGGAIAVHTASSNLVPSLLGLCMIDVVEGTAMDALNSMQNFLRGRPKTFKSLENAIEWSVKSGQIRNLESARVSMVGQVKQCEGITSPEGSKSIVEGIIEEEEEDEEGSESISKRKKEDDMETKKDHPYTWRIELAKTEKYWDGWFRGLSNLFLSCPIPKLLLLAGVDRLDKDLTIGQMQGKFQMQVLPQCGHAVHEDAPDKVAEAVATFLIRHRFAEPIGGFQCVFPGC
PAD4 inh – blocks human protein arginine deiminase 4; inhibition, % at 6.36 µM; recombinant PAD4, RCA probe fluorescence polarization; 0.41% of 330,000 active; AID 485272;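 active = percent inhibition above a cutoff equal to the mean of all tested compounds plus 3 SD, cut at about 15% in these data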;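 note: 0% = PAD4 with RCA probe and DMSO and 100% = probe without PAD4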
Fam108B inh – blocks mouse Fam108B hydrolase in RBBP9 counter-screen; inhibition, % at 9.51 µM; recombinant Fam108B, FP-Rh probe fluorescence polarization; 0.33% of 300,000 active;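 active = inhibition above the screen mean inhibition plus 3 SD, computed separately per campaign, cut at about 18% in these data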;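 note: inhibitors lower polarization as less probe binds the enzyme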
PAD4 confirm – PAD4 (human) inhibition, confirmed; shares compounds with PAD4 inh; recombinant PAD4, RCA probe fluorescence polarization; inhibition, % at 6.36 µM; 28% of 1,200 active; AID 488796;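 active = mean inhibition across replicates above the hit cutoff set by the earlier primary screen, cut at about 15% in these data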;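 note: inhibitors block active-site labeling by the probe so polarization falls; 0% = PAD4 with probe and DMSO and 100% = probe without PAD4 enzyme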
Active calls of the source: *; . = no result given. An excerpt weighted towards active compounds, which were near 2.3% of everything screened.

SMILES	PRMT1 FP inh	GSTO1 counter	RBBP9 inhibitor	PME-1 primary	PAD4 inh	Fam108B inh	PAD4 confirm
COc1cccc2cc(-c3ccccc3)oc12	-3.5	-4.9	.	-4.9	3.1	3.2	.
COc1ccc(C(=O)NCC(=O)NCc2ccc3c(c2)OCO3)cc1[N+](=O)[O-]	-0.5	.	.	.	.	.	.
N#Cc1ccc(C(=O)N2CCCCC2c2cc(C(=O)NCc3ccccc3)no2)cc1 (stereo not drawn)	1.6	.	.	.	.	.	.
O=C1NC2=C(CCc3ccccc32)C(c2ccccc2)N1 (stereo not drawn)	1.5	32.1	-7.0	-14.8	27.4*	11.4	2.3
Cc1[nH]c2ccccc2c1C(C#N)(C#N)C1C(=O)c2ccccc2C1=O	1.3	72.6*	-2.8	1.1	37.4*	12.0	-1.0
NC(=O)c1ccc(NC(=O)CSC(=O)c2ccccc2)cc1	35.9*	.	.	.	16.8*	.	7.9
O=C(O)CN1C(=O)/C(=C/C=C/c2ccccc2)SC1=S	8.4	6.7	-11.9	-5.1	-1.7	-1.0	.
Cc1ccc2c(c1)-c1c(ssc1=S)C(C)(C)N2C(=O)CSc1nncn1C	1.1	-11.8	-4.3	7.2	17.1*	1.1	21.9*
Cc1nc(SCC(=O)NCc2ccccc2)c2oc3ccccc3c2n1	-1.9	3.1	1.3	-3.5	21.5*	1.9	-5.6
CC1=NOC2(C1)N(C)c1ccccc1C2(C)C (stereo not drawn)	-3.7	4.6	-2.6	2.8	2.7	0.5	.
CCc1ccc(CNc2ccc(N3CCN(C(C)=O)CC3)cc2)cc1	5.8	29.3	12.6	-7.9	28.6*	8.6	2.3
Cc1c(C(=O)NCc2cccnc2)oc2ccc(S(=O)(=O)N3CC(C)CC(C)C3)cc12 (stereo not drawn)	0.1	0.4	-5.8	-1.4	-5.6	-0.2	.
Cc1ccccc1-n1nnnc1Sc1nnnn1-c1ccccc1	-1.5	0.6	-2.3	6.1	19.1*	-0.7	5.4
COc1ccc(Sc2nc(-c3ccccc3)ncc2C(=O)O)cc1	-2.2	-1.2	0.9	0.4	-3.1	-2.2	.
CCCCOc1ccccc1NC(=O)CC1Nc2ccccc2NC1=O (stereo not drawn)	5.2	-10.9	.	11.0	23.5*	-7.8	-3.6
Cc1ccc(-n2c(SCC(=O)OC(C)C)nnc2-c2ccccn2)cc1	-1.1	-0.4	-4.5	2.4	5.0	-0.3	.
CN1CCN(c2nc3nonc3nc2N2CCN(C)CC2)CC1	1.4	12.1	4.3	2.0	20.9*	5.3	5.6
CCOc1ccc2nc(N3C(=O)C(O)=C(C(=O)c4ccco4)C3c3ccco3)sc2c1 (stereo not drawn)	18.3	.	.	-3.1	-3.7	.	.
CN(C)CCN(Cc1ccccc1)c1ccccn1	-0.3	6.2	-3.3	3.2	73.5*	1.4	6.7
COc1ccc(Cl)cc1NC(=O)c1[nH]nc(OC)c1[N+](=O)[O-]	1.3	-4.5	-5.9	-2.6	-7.5	2.5	.
O=S(=O)(c1ccc(SCCOc2ccccc2Cl)nc1)N1CCCC1	5.2	.	.	0.9	0.3	.	.
CC1=CC(C)(C)N2C(=O)C3(C(C#N)=C(N)OC4=C3C(=O)CC(C)(C)C4)c3c(C)c(C)cc1c32 (stereo not drawn)	3.4	1.5	-9.7	2.8	39.9*	-4.2	-4.5
O=C(CCN1C(=O)C2C3C=CC(C3)C2C1=O)Nc1ccc2ncccc2c1 (stereo not drawn)	-1.3	2.3	-6.8	1.3	-2.8	-2.8	.
COC(=O)c1cc(C(=O)Nc2nnc(CC(C)C)s2)cc([N+](=O)[O-])c1	-2.8	-8.2	-10.2	1.2	0.1	-1.5	.
CCSc1c([N+](=O)[O-])c(=O)n(-c2ccccc2)c2ccccc12	0.1	-7.8	.	1.5	22.8*	0.8	20.8*
SMILES	PRMT1 FP inh	GSTO1 counter	RBBP9 inhibitor	PME-1 primary	PAD4 inh	Fam108B inh	PAD4 confirm
O=C(CC1Nc2cccc3cccc(c23)NC1=O)Nc1ccc(F)cc1 (stereo not drawn)	7.3	26.3	-1.6	18.1	58.9*	0.9	2.9
O=C(COC(=O)c1cc(-c2cccc3ccccc23)nc2ccccc12)NC1CCS(=O)(=O)C1 (stereo not drawn)	25.1*	10.4	-6.1	42.6*	65.4*	14.5	24.2*
C[C@@H](CSc1ccc(Br)cc1)CN1CC[C@H](O)CCC1=O	-0.2	.	.	0.3	-2.5	.	.
Cc1cc(NC(=O)CCC(=O)N(c2ccccc2)C(C(=O)NC2CCCC2)c2ccccc2F)no1 (stereo not drawn)	0.2	-3.4	.	4.6	19.0*	2.1	2.3
c1ccc(CSc2ncccc2-c2nc3ccccc3[nH]2)cc1	-2.4	.	.	.	.	.	.
CC1CCN(C(=O)CN2C(=O)c3cccc4cccc(c34)C2=O)CC1	6.0	7.4	-9.9	-4.4	0.1	2.9	.
CC(=O)Nc1cccc(C(=O)/C=C/c2ccc(/C=C/C(=O)c3cccc(NC(C)=O)c3)cc2)c1	0.8	-5.2	-14.6	-12.5	-6.9	-22.8	.
Cc1ccccc1NC1=C(Cl)C(=O)OC1OC(=O)c1ccccc1C (stereo not drawn)	0.6	1.5	-5.5	15.1	43.9*	0.4	-1.8
COc1ccc(C(N)c2nccc3cc(OC)c(OC)cc23)cc1OC (stereo not drawn)	.	39.3*	.	7.0	21.6*	4.2	-1.1
Cc1cccc(-n2c(N)c(C(=O)NCCN3CCOCC3)c3nc4ccccc4nc32)c1	0.6	36.9*	-0.2	3.8	16.6*	-0.9	-10.8
Cc1ccc(-c2nn(-c3ccccc3)cc2/C=C2\SC(=S)N(CC(=O)O)C2=O)cc1	19.1	-4.3	-6.3	2.6	14.8*	-7.1	3.5
Cn1c(N)c(C(=O)COC(=O)c2cc(-c3ccco3)nc3ccccc23)c(=O)n(Cc2ccccc2)c1=O	.	-11.4	-23.2	-35.9	-18.1	-14.6	.
O=C1c2cccc3cccc(c23)C(=O)N1CC1CCCO1 (stereo not drawn)	2.1	6.0	5.2	2.0	-2.1	2.4	.
O=C(CCNC(=O)c1ccc(Cl)cc1)Nc1nc2ccccc2[nH]1	1.4	.	.	.	1.3	.	.
CCC1(C)Cc2c(sc3nc(SC)[nH]c(=S)c23)CO1 (stereo not drawn)	.	-9.4	.	0.4	35.7*	-0.7	27.0*
CCOC(=O)c1cc(C#N)c(=S)[nH]c1C	13.7	16.0	-10.0	0.8	1.7	5.6	.
CCOC(=O)c1cnc(-n2nc(C)cc2C)nc1Nc1ccc(O)cc1	-1.9	7.6	-5.5	3.1	-3.8	1.5	.
CCOc1ccccc1Oc1c(C)oc2c(CN3CCN(C)CC3)c(O)ccc2c1=O	0.1	2.1	-1.1	-1.1	7.7	4.7	.
CCN1C(=O)c2cccc3c(N)ccc(c23)C1=O	171.7*	11.2	.	22.5	26.9*	12.0	25.5*
Nn1c(SCc2ccccc2)nc2c(cnn2-c2ccccc2)c1=O	2.3	5.0	-7.8	-0.4	18.4*	4.5	3.4
CC(C)c1ccc(N2C(=O)CSC23C(=O)N2CCCc4cccc3c42)cc1 (stereo not drawn)	-0.6	4.9	-3.7	3.8	15.5*	-2.5	19.6*
COc1ccc(N2C(=O)CSC23C(=O)Nc2ccccc23)cc1 (stereo not drawn)	2.1	-3.4	5.7	5.2	15.6*	-5.7	13.6
CCc1ccc(CNC(=O)CCCn2nc(C)n3ccnc3c2=O)cc1	-4.1	5.9	.	-7.3	-3.9	-1.4	.
CSc1nc(N)nc(N(C)C)n1	-2.7	-7.0	3.6	1.8	-0.1	-0.7	.
